Holding throughout (assay type): functional, cell-based
Assay [1] deals with HT-1080. Put plainly: Induction of apoptosis in human HT1080 cells assessed as upregulation of FADD protein expression at 10 uM pretreated with rapamycin for 1 hr prior to compound addition measured after 24 hrs by Western blotting analysis. A digest of the protocol:
(§1)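 HT1080 cells pretreated 1 h with 1 mM 3MA or 1 nM rapamycin, then co-incubated with 10 μM for 24 h. Adherent and floating cells lysed in Hepes pH 7.4/Triton buffer. 12% SDS-PAGE, nitrocellulose, antibodies against Fas, FADD, caspase-8, caspase-3, PARP and ICAD, ECL detection. Densities normalized to β-actin; n = 3.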
A general note: In western blotting, separated proteins are transferred to a membrane and probed.

The subject of assay [2] is HT-1080. Put plainly: Induction of apoptosis in human HT1080 cells expressing beclin 1 siRNA assessed as ICAD downregulation at 10 uM after 24 hrs by Western blotting relative to control. A digest of the protocol: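 5 × 10^5 HT1080 cells transfected with beclin 1 or nonspecific siRNA using TranSmarter for 7 h at 37 °C, then kept 24 h in normal medium. Treated with 10 μM for 24 h and lysed. Proteins assessed by Western blot with β-actin normalization and compared with nonspecific-siRNA groups.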

In assay [3] the test system is HT-1080. Description: Induction of apoptosis in human HT1080 cells assessed as increase in procaspase-3 cleavage at 10 uM pretreated with 3MA for 1 hr prior to compound addition measured after 24 hrs by Western blotting analysis. An outline of the steps: as §1
For assay [4], the system named is HT-1080. Description: Induction of autophagy in human HT1080 cells at 10 uM by MDC staining-based FACS flow cytometric analysis. The settings on record: TDE = time-dependent effect. An outline of the steps:
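HT1080 cells (3 × 10^5 per flask, grown 24 h) exposed to 10 μM for 12, 24 and 36 h. Cells collected and stained with 0.05 mM MDC at 37 °C for 1 h. MDC-positive ratio measured by flow cytometry, n = 3.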
A general note: A flow cytometer gives signals particle by particle.

The test system of assay [5] is HT-1080. Put plainly: Induction of apoptosis in human HT1080 cells assessed as increase in procaspase-3 cleavage at 10 uM pretreated with rapamycin for 1 hr prior to compound addition measured after 24 hrs by Western blotting analysis. An outline of the steps:
as §1

Active and inactive are the calls of the source. The rule behind the calls is not given here.

Turning to `C=C1C(=O)O[C@@H]2C[C@@]1(C)[C@@H]1C(=O)[C@]3(O)O[C@]14[C@@]2(C)OC(=O)[C@@]4(O)CC[C@H]1[C@H]3[C@H](O)C=C2CC=CC(=O)[C@@]21C` [PHYSALIN A], the result with HT-1080 [1] and with HT-1080 [5] was inactive. The result in the assay with HT-1080 [2] and in the assay on HT-1080 [3] was Active. Besides, the Activity result with HT-1080 [4] was “tde”.
